Data set [1] relates to Mus musculus. The data set can be described thus: Hepatotoxicity in ICR mouse assessed as increase in ALP level at 30 mg/kg, po for 7 days. Details: dose 30 mg/kg, route oral. The format is toxicity, organism-based. The settings on record: in vivo, 168 h. Summed up: (§1)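 Male ICR mice, 6−7 weeks old, four per cage, grouped by body weight. Oral 30 mg/kg or vehicle (1% ethanol/0.5% CMC in water, 10 mL/kg) once daily for 7 days, body weight recorded daily. After overnight fasting, mice were weighed under ether, and liver was removed and weighed. Serum was analysed on a dry-chemistry analyser for TG, TCHO, ALP, CRE, BUN and other markers. n = 7−23, ANOVA.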

For data set [2], the system named is Mus musculus. The data set can be described thus: Toxicity against KKAy mouse assessed as creatinine level at 10 mg/kg/day, po for 14 days (reference value: 0.2 mg/dl). The settings on record: in vivo, 336 h. Format: organism-based. Details: route oral.
Data set [3] deals with Mus musculus. The data set can be described thus: Toxicity against KKAy mouse assessed as total cholesterol level at 10 mg/kg/day, po for 14 days (reference value: 153.2 +/- 11.1 mg/dL). The format is organism-based. Details: route oral. Conditions: in vivo, 336 h.
Data set [4] concerns Mus musculus. The data set can be described thus: Toxicity against KKAy mouse assessed as plasma ALT level at 10 mg/kg/day, po for 14 days (reference value: 17.6 +/- 0.9 IU). The format is organism-based. Conditions: in vivo, 336 h. Further details: route oral.
The subject of data set [5] is Mus musculus. The experiment in a line: Antidiabetic activity in KKAy mouse at 10 mg/kg/day, po for 14 days measured on day 15 by oral glucose tolerance test relative to control. The format is functional, organism-based. A digest of the protocol:
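On day 15, KK-A^y mice dosed orally at 10 mg/kg/day for 14 days were fasted 17 h and given oral glucose at 1 g/kg. Blood glucose was read by glucose oxidase at 0, 15, 30, 45, 60, 90 and 120 min. n = 4−5.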

The test system of the next data set is Rattus norvegicus. The experiment in a line: Toxicity in Sprague-Dawley rat assessed as enlargement of spleen at 30 mg/kg, po for 28 days. The format is organism-based. Further details: dose 30 mg/kg, route oral. The settings on record: in vivo, 672 h. A digest of the protocol: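 Male and female SD rats, four weeks old on arrival, two per cage. Oral 30 mg/kg/day or vehicle (1% ethanol/0.5% CMC in water, 5 mL/kg) for 28 days, body weight recorded daily. After overnight fasting and isoflurane anaesthesia, liver, brain, kidney, spleen and testis were weighed, and serum was collected (2000g, 10 min, 4 °C) for blood chemistry.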

The test system of data set [6] is Mus musculus. The data set can be described thus: Toxicity in ICR mouse assessed as change in renal function parameters at 30 mg/kg/day, po for 7 days. The format is organism-based. Further details: route oral. The settings on record: in vivo, 168 h. Summed up: as §1
Data set [7] relates to Mus musculus. The data set can be described thus: Toxicity in ICR mouse assessed as increase in blood triglyceride level at 30 mg/kg/day, po for 7 days. The format is organism-based. Further details: route oral. The settings on record: in vivo, 168 h. A digest of the protocol:
as §1

The target of data set [8] is T1, Oxysterols receptor LXR-alpha (Homo sapiens) (UniProt Q13133).
T1 sequence (whole entry): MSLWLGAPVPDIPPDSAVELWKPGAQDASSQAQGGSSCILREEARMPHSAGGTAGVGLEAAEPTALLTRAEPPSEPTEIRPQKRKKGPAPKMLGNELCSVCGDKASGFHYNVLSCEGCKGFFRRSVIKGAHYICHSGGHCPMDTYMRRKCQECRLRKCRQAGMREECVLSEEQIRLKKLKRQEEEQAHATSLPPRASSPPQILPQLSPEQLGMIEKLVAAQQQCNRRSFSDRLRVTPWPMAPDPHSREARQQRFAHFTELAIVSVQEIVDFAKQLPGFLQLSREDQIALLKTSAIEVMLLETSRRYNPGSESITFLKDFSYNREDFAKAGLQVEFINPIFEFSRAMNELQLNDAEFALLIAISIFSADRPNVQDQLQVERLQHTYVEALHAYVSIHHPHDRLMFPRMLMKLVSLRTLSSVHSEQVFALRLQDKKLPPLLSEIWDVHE
The data set can be described thus: Transactivation of LXRalpha (unknown origin) by luciferase reporter gene assay relative to carba-T0901317. Summed up: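 Heterodimer luciferase assay in COS-1 cells cotransfected with RXRα (0.5 μg), partner receptor (PPARγ or LXRα, 0.5 μg) and partner response element reporter (4.0 μg), plus SEAP. Compound (DMSO below 1%) was added with seeding at about 2.0 × 10⁴ cells/well, then 18 h at 37 °C, 5% CO2. Luciferase was normalized to SEAP. Triplicates, three runs.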
(In general: A reporter such as luciferase makes a cellular process visible.)

Data set [9] deals with T2, Retinoic acid receptor RXR-gamma (Homo sapiens) (UniProt P48443).
T2 sequence (whole entry): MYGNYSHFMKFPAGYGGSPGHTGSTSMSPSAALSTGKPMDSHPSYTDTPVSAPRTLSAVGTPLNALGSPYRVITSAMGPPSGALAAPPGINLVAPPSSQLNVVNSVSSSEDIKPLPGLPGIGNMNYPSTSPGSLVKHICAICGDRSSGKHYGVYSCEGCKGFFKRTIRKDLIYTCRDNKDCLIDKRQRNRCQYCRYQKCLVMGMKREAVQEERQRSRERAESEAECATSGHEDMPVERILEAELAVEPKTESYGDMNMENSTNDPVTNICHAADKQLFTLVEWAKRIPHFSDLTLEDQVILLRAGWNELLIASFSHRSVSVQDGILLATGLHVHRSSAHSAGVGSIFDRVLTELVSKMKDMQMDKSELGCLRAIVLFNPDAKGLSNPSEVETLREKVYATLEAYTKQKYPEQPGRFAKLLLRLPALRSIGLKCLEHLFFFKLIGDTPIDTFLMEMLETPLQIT
The experiment in a line: Partial agonist activity at RXRgamma (unknown origin) by luciferase reporter gene assay relative to LGD1069.

The target in data set [10] is T3, Retinoic acid receptor RXR-beta (Homo sapiens) (UniProt P28702).
T3 sequence (whole entry): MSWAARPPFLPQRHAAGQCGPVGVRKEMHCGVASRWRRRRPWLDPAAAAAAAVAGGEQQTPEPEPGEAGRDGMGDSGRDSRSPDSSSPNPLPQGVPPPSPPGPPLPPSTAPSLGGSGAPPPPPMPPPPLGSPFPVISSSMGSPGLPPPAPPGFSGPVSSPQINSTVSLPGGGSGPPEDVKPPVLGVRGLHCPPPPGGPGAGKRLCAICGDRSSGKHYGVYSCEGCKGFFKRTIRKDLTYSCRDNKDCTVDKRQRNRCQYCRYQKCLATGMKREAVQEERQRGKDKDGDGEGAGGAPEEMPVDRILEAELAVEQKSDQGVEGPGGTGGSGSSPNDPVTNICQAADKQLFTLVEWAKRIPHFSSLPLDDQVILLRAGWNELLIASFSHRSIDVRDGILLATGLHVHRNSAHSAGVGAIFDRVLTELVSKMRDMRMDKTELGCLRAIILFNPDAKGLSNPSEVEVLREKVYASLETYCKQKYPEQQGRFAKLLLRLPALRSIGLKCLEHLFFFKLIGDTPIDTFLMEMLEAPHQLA
The data set can be described thus: Partial agonist activity at RXRbeta (unknown origin) by luciferase reporter gene assay relative to LGD1069.

A further data set deals with Plasma. The experiment in a line: Plasma concentration in ICR mouse at 30 mg/kg, po by HPLC analysis. Format: ADME, organism-based. Further details: dose 30 mg/kg, route oral. The settings on record: read-out: Cp, in vivo. A digest of the protocol:
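Six-week-old male ICR mice (n = 6−9) got a single oral 30 mg/kg dose in 1% ethanol/0.5% CMC in water, 10 mL/kg. Plasma was extracted with ethyl acetate and reconstituted in methanol. Reversed-phase HPLC (ODS-3, 40 °C, methanol:33.3 mM ammonium acetate pH 5.0 85:15, UV 280 nm), quantified against an authentic-compound calibration plot.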

Activity calls are given as the source filed them. The rule behind the calls is not given here.

In the case of `Cc1cc2c(cc1-n1c(C(F)(F)F)nc3cc(C(=O)O)ccc31)C(C)(C)CCC2(C)C`, the Activity result was “Toxic” in the data set with Mus musculus [1]; 0.2 mg/dL with Mus musculus [2]; 155.3 mg/dL in the data set on Mus musculus [3]; 17.3 IU with Mus musculus [4]; “Toxic” in the data set on Rattus norvegicus; “Non-toxic” in the data set on Mus musculus [6]. For the same compound, the Activity entry in the data set on Mus musculus [7] was “Non-toxic”. For the same compound, in the data set on Mus musculus [5], the result was inactive. Also, the outcome in data set [8], in [9] and in [10] was Active. Besides, in the data set with Plasma, the concentration was above 6 µM.

For the origin of these results see ChEMBL document CHEMBL2331224 (J Med Chem, 2013).
